Test results from article PMC6503206 (International Journal of Nanomedicine, 2019).
≈ marks a conversion by molar mass, not a printed value.

Columns and labels:
[1] = cited from earlier work
[2] = cited from earlier work; remark: listed apart in the source
[3] = Solubility of celecoxib in oils and cosurfactants; type: physicochemical; conditions: thermodynamic from solid
Outline: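 Excess solid test compound was stirred magnetically in 2 mL of each neat oil or cosurfactant at room temperature for 24 hrs, then centrifuged at 10,000 rpm for 10 mins. The supernatant was passed through a 0.45 µm membrane, diluted with methanol, and quantified by HPLC on a 5 µm C18 reversed-phase column (4.6×250 mm).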

| Structure (SMILES) | log partition coefficient [1] | solubility in water [2] [mg/mL] | solubility at 24 h ([3]; PEG 400, organic solvent or mixture) [mg/mL] | solubility at 24 h ([3]; ethanol, organic solvent or mixture) [mg/mL] | solubility at 24 h ([3]; fish oil, oil or lipid) [mg/mL] | solubility at 24 h ([3]; glycerine, organic solvent or mixture) [mg/mL] | solubility at 24 h ([3]; medium-chain triglycerides (MCT oil), oil or lipid) [mg/mL] | solubility at 24 h ([3]; oleic acid, oil or lipid) [mg/mL] | solubility at 24 h ([3]; propylene glycol (PG), organic solvent or mixture) [mg/mL] |
| --- | --- | --- | --- | --- | --- | --- | --- | --- | --- |
| CCN(CC)c1ccc2nc3c4ccccc4c(=O)cc-3oc2c1 [Nile red] | 5.0 | – | – | – | – | – | – | – | – |
| Cc1ccc(-c2cc(C(F)(F)F)nn2-c2ccc(S(N)(=O)=O)cc2)cc1 [celecoxib, Celecoxib] | – | 0.00255 to 0.00457 | 433 ± 31.7 (≈ 1140 mM) | 79.2 ± 10.2 (≈ 208 mM) | 3.25 ± 0.16 (≈ 8.52 mM) | 0.42 ± 0.01 (≈ 1.1 mM) | 11.6 ± 3.08 (≈ 30.5 mM) | 0.73 ± 0.06 (≈ 1.91 mM) | 24.2 ± 0.99 (≈ 63.6 mM) |
